Assay results reported in ChEMBL document CHEMBL1800061 (J Med Chem, 2010).
Calls of active or inactive are those of the source. The calls are words filed in the database; no cut-off is given here.

Assays:
[1] = Antiproliferative activity against human HUVEC cells after 72 hrs by sulforhodamine B assay; type: cell-based
Outline: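 HUVEC cells grown per supplier's protocols and treated with increasing concentrations for 72 h. Growth read by sulforhodamine B assay. Mean IC50 from at least three replicates, with SD.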

MCF7 [2] = assay: Cell cycle arrest in human MCF7 cells assessed as concomitant increase in cells at G2/M phase at 1 to 10 umol/L after 24 hrs by propidium iodide staining based flow cytometric analysis; type: functional
MCF7 [3] = assay: Induction of apoptosis in human MCF7 cells assessed as increase in sub-G1 population at 1 to 10 umol/L after 24 hrs by […] staining based flow cytometric analysis; type: functional, cell-based
[4] = biological target: Cyclin-dependent kinase 1 (Homo sapiens) (UniProt P06493); assay: Inhibition of CDK1-mediated phosphorylation of PP1a at Thr320 in human HCT116 cells after 4 hrs by immunoblotting analysis; type: cell-based; conditions: HCT-116
Outline: (§1)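 HCT116 colon cancer cells were kept in DMEM with 10% FCS. Cells (8×10^5) were plated, dosed 24 h later, and exposed for 4 or 24 h. Whole-cell lysates were made in RIPA buffer with phosphatase and protease inhibitor cocktails and normalised by BCA protein assay. They were immunoblotted for phospho-sites, total proteins and cyclins.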

[5] = biological target: G2/mitotic-specific cyclin-B1 (Homo sapiens) (UniProt P14635); assay: Inhibition of cyclin B-mediated phosphorylation of RB protein in human HCT116 cells after 4 hrs by immunoblotting analysis; type: cell-based; conditions: HCT-116; outline: as §1
[6] = biological target: Cyclin-dependent kinase 1 (Homo sapiens) (UniProt P06493); assay: Inhibition of CDK1-mediated phosphorylation of […] in human HCT116 cells after 4 hrs by immunoblotting analysis; type: cell-based; conditions: HCT-116; outline: as §1
[7] = biological target: Cyclin-dependent kinase 4 (Homo sapiens) (UniProt P11802); assay: Inhibition of CDK4-mediated phosphorylation of […] in human HCT116 cells after 4 hrs by immunoblotting analysis; type: cell-based; conditions: HCT-116; outline: as §1
[8] = biological target: Cyclin-dependent kinase 9 (Homo sapiens) (UniProt P50750); assay: Inhibition of CDK9-mediated phosphorylation of RNA pol3 in human HCT116 cells after 4 hrs by immunoblotting analysis; type: cell-based; conditions: HCT-116; outline: as §1
[9] = biological target: G2/mitotic-specific cyclin-B1 (Homo sapiens) (UniProt P14635); assay: Inhibition of cyclin B-mediated phosphorylation of RNA pol3 in human HCT116 cells after 4 hrs by immunoblotting analysis; type: cell-based; conditions: HCT-116; outline: as §1
Mus musculus [10] = assay: Toxicity in nude BALB/c mouse assessed as adverse effect on weight at 5 mg/kg, ip bid for 14 days; type: organism-based; design: dose 5 mg/kg, route intraperitoneal; conditions: in vivo, 336 h
Outline: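 Nude mice bearing MCF-7 tumors, randomized, given ip injections twice daily with vehicle or 5 or 10 mg/kg (10 or 20 mg/kg/day) for 14 days. Body weights were followed over the study; n=8–11 per group.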

[11] = Tmax in mouse at 10 mg/kg, po; type: ADME, organism-based; design: dose 10 mg/kg, route oral; conditions: in vivo
[12] = Cmax in mouse at 10 mg/kg, ip; type: ADME, organism-based; design: dose 10 mg/kg, route intraperitoneal; conditions: in vivo
Outline: (§2)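 Mice given 10 mg/kg by the ip, iv or oral route. Plasma levels were measured at 8 time points, with 3 animals per route for po and iv. Parameters came from a noncompartmental model. AUCINF was extrapolated to infinity, and bioavailability was calculated from AUCINF. The terminal slope used 3 points.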

[13] = Elimination half life in mouse at 10 mg/kg, iv; type: ADME, organism-based; design: dose 10 mg/kg, route intravenous; conditions: in vivo, read-out: beta t1/2; outline: as §2
[14] = biological target: Mitogen-activated protein kinase 14 (Homo sapiens) (UniProt Q16539); assay: Inhibition of p38alpha MAPK assessed as residual enzyme activity at 10 uM
[15] = biological target: Mitogen-activated protein kinase 12 (Homo sapiens) (UniProt P53778); assay: Inhibition of p38-gamma MAPK assessed as residual enzyme activity at 10 uM
[16] = biological target: Protein kinase C zeta type (Homo sapiens) (UniProt Q05513); assay: Inhibition of PKCzeta assessed as residual enzyme activity at 10 uM
[17] = biological target: MAP kinase-interacting serine/threonine-protein kinase 2 (Homo sapiens) (UniProt Q9HBH9); assay: Inhibition of MNK2 assessed as residual enzyme activity at 10 uM
Mus musculus [18] = assay: Inhibition of cyclin-dependent kinase substrate RB phosphorylation at Thr 821 in nude BALB/c mouse PBMC at 75 mg/kg, po measured after 24 hrs by immunostaining and flow cytometric analysis; type: functional
Outline: (§3)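 Seven-week-old female nu/nu-BALB/c nude mice got a single oral gavage (vehicle 28% PEG300/5% dimethylacetamide/10% HPB cyclodextrin in water). Blood was taken by cardiac puncture at 6 h or 24 h, red cells were lysed, and PBMC were fixed and permeabilized. Cells were stained with Rb, Rb pThr821, PolII or PolII pSer2 antibodies plus an Alexa488 secondary, then read by flow cytometry; n=4 (n=3 at 100 mg/kg).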

Mus musculus [19] = assay: Inhibition of cyclin-dependent kinase substrate RB phosphorylation in nude BALB/c mouse PBMC at 75 to 100 mg/kg, po measured after 24 hrs by immunostaining and flow cytometric analysis; type: organism-based; design: dose 75-100 mg/kg, route oral; conditions: in vivo; outline: as §3
[20] = biological target: MAP kinase-activated protein kinase 2 (Homo sapiens) (UniProt P49137); assay: Inhibition of MAPKAPK2 assessed as residual enzyme activity at 10 uM
[21] = biological target: Calcium/calmodulin-dependent protein kinase type 1 (Homo sapiens) (UniProt Q14012); assay: Inhibition of CAMK1 assessed as residual enzyme activity at 10 uM
[22] = biological target: SRSF protein kinase 1 (Homo sapiens) (UniProt Q96SB4); assay: Inhibition of SRPK1 assessed as residual enzyme activity at 10 uM
[23] = biological target: Serine/threonine-protein kinase PAK 4 (Homo sapiens) (UniProt O96013); assay: Inhibition of PAK4 assessed as residual enzyme activity at 10 uM
[24] = biological target: Tyrosine-protein kinase CSK (Homo sapiens) (UniProt P41240); assay: Inhibition of CSK assessed as residual enzyme activity at 10 uM
[25] = biological target: T1, Insulin receptor-related protein (Homo sapiens, UniProt P14616); assay: Inhibition of IRR assessed as residual enzyme activity at 10 uM
[26] = biological target: Tyrosine-protein kinase Yes (Homo sapiens) (UniProt P07947); assay: Inhibition of YES1 assessed as residual enzyme activity at 10 uM
[27] = biological target: Serine/threonine-protein kinase TBK1 (Homo sapiens) (UniProt Q9UHD2); assay: Inhibition of TBK1 assessed as residual enzyme activity at 10 uM
[28] = biological target: Mitogen-activated protein kinase 1 (Homo sapiens, UniProt P28482); assay: Inhibition of ERK2 at 0.1 uM
[29] = biological target: T1, Insulin receptor-related protein; assay: Inhibition of IRR at 0.1 uM
[30] = biological target: Eukaryotic elongation factor 2 kinase (Homo sapiens) (UniProt O00418); assay: Inhibition of EFK2 assessed as residual enzyme activity at 10 uM

Question: Which results are given for `CC(C)c1cnn2c(NCc3ccccc3)cc(N[C@@H](CO)[C@H](O)CO)nc12`?
Answer: GI50 at 72 h [1]: 6.3 µM; Activity (MCF7 [2]): Active; Activity (MCF7 [3]): Active; inhibition [4]: Active; inhibition [5]: inactive; inhibition [6]: inactive; inhibition [7]: inactive; inhibition [8]: inactive; inhibition [9]: inactive; Activity (Mus musculus [10]): Non-toxic; Tmax [11]: 0.25 h; Cmax [12]: 5600 ng/mL; half-life [13]: 3.5 h; Activity [14]: 98%; Activity [15]: 112%; Activity [16]: 64%; Activity [17]: 136%; inhibition in vivo at 75 mg/kg (Mus musculus [18]): 50%; inhibition (INH) (Mus musculus [19]): Not Active; Activity [20]: 111%; Activity [21]: 93%; Activity [22]: 62%; Activity [23]: 55%; Activity [24]: 77%; Activity [25]: 32%; Activity [26]: 89%; Activity [27]: 87%; inhibition [28]: < 50%; inhibition [29]: < 50%; Activity [30]: 92%
